Experimental data from paper PMC3483362 (Journal of inorganic biochemistry, 2012).
Entries after “also recorded” stand apart in the source; their conditions may differ.

Assays:
plasmid (pBR322) DNA = experiment: Electrophoresis mobility shift assay; format: binding; details: 37 °C, 20 h, increasing molar ratios
Procedure, shortened: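 pBR322 plasmid DNA (20 µg/mL) in 5 mM Tris/HCl, 50 mM NaClO₄, pH 7.39 was incubated with test compound at compound/DNA molar ratios of 0.25–4.0, 37 °C, 20 h, in the dark. Free DNA and cisplatin-DNA served as controls. Samples ran on 1% agarose in TAE for 1.5 h at 80 V, with GelRed staining for 30 min.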

[1] = tested on: Jurkat sh-Bak cells (Bax/Bak-deficient Jurkat cells); experiment: Activity against apoptosis-resistant cells; format: cell-based, human; details: cisplatin-resistant
Solubility = format: physicochemical
[2] = Stability in solution by 31P{1H} and 1H NMR; format: physicochemical; details: RT
[3] = tested on: DU-145 human prostate cancer cells; experiment: Cytotoxicity by modified MTT-reduction method, 24 h; format: cell-based; details: DU-145 cells
Procedure, shortened: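 DU-145 cells were grown in RPMI 1640 with 5% FCS, L-glutamine and penicillin/streptomycin, seeded at 1 ×10⁵ cells/mL and allowed to attach. […] After 24 h, proliferation was read by a modified MTT-reduction method and IC₅₀ derived.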

Calf Thymus DNA = experiment: Interaction with CT DNA by circular dichroism; format: binding; details: drug/DNA ratios 0.1-1.0, 37 °C, 20 h
Procedure, shortened: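 CT DNA (195 µM) in 5 mM Tris/HCl, 50 mM NaClO₄, pH 7.39 received test compound from fresh 5 mM stocks in DMSO-H₂O (1:99). Mixtures were kept 20 h at 37 °C in the dark. CD spectra were recorded at 25 °C over 220–320 nm, blank-corrected, smoothed with a Savitzky-Golay filter, and expressed in molar ellipticity.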

[4] = tested on: DU-145 human prostate cancer cells; experiment: Cell death pathway; format: cell-based; details: 24 h
Procedure, shortened: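 DU-145 cells in RPMI 1640 with 5% FCS, L-glutamine and penicillin/streptomycin were seeded at 1×10⁵ cells/mL and allowed to attach. Test compound (1% DMSO, diluted in water) was given for 24 h. Nuclei were stained with Hoechst (10 µg/ml) and imaged under UV. For flow cytometry, cells went into Hepes pH 7.4 annexin buffer with Annexin V conjugate (0.5 µg/ml) and 7-AAD, 37 °C, 15 min.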

[5] = tested on: human Jurkat-T acute lymphoblastic leukemia cells; experiment: Cytotoxicity by modified MTT-reduction method, 24 h; format: cell-based
Jurkat cells = experiment: Cell death pathway; format: cell-based, human; details: 24 h, concentrations for IC50 values
Procedure, shortened: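 Jurkat cells (5 ×10⁵ cells/ml) exposed to test compound for 24 h. Nuclei stained with Hoechst (10 µg/ml) and photographed under UV light. For flow cytometry, cells were held in annexin binding buffer (140 mM NaCl, 2.5 mM CaCl₂, 10 mM Hepes/NaOH, pH 7.4) with fluorescent AnnexinV (0.5 µg/ml) and 7-AAD (50ng/µl) at 37 °C for 15 min, then diluted with buffer and counted.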

[6] = tested on: MOLT-4 human leukemia cell line; details: read-out: IC50 MOLT-4; cited from earlier work
[7] = target: human serum albumin (HSA) (Homo sapiens, UniProt P02768); experiment: HSA fluorescence quenching; format: binding; details: excitation 295 nm, HSA 10 µM, phosphate buffer pH 7.39; compared to cisplatin
Procedure, shortened: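 HSA (10 µM) in phosphate buffer pH 7.39 received ten successive additions from an 8 mM DMSO stock of test compound, with a read 240 s after each. Tryptophan excitation was at 295 nm and emission was recorded at 300–450 nm at room temperature. Data were fitted to the Stern-Volmer equation F₀/F = 1 + K_SV[Q].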

Sequence of human serum albumin (HSA) (P02768 25-609): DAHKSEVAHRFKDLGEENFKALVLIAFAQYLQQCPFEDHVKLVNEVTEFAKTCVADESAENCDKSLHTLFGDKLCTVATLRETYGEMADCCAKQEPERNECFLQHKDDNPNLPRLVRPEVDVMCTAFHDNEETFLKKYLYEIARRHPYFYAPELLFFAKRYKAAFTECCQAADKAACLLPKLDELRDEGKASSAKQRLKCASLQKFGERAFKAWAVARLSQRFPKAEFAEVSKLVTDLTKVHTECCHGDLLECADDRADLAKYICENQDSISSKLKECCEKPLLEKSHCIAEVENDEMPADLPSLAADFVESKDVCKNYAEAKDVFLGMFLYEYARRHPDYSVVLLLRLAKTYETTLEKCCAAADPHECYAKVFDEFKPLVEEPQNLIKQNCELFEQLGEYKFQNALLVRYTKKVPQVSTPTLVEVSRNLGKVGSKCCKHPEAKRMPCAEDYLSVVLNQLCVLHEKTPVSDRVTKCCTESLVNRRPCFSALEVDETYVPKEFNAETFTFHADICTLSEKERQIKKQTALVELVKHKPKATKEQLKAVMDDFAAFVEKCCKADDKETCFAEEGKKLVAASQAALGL

| SMILES | effect on electrophoretic mobility of pBR322 forms (plasmid (pBR322) DNA) | toxicity to Jurkat sh-Bak cells [1] | solubility in H2O (Solubility; H2O) | stable in DMSO solution (time) ([2]; DMSO) [days] | stable in H2O (time) ([2]; H2O) [h] | times more cytotoxic than cisplatin [3] [times] | effect on CD spectrum of CT DNA / interaction with CT DNA (Calf Thymus DNA) | cell death / growth in DU-145 cells [4] | solubility at concentrations required for ITC (Solubility; ITC conditions, phosphate buffer) | times more cytotoxic than cisplatin [5] | cell death in Jurkat cells (Jurkat cells) | IC50 [6] [µM] | quenching of HSA fluorescence [7] |
| --- | --- | --- | --- | --- | --- | --- | --- | --- | --- | --- | --- | --- | --- |
| N.N.[Cl][Pt][Cl] [Cisplatin, reference compound] | decrease in mobility of the CCC form and an increase in mobility of the OC form | activity is totally dependent on the presence of functional Bax and Bak | – | – | – | – | – | – | – | – | – | – | – |
| O=C(N=P12CN3CN(CN(C3)C1)C2)c1ccccn1 [Compound 1, TPA=N-C(O)-2-NC5H4 (N,N-IM)] | does not cause any shift for either form | – | soluble | 14 | 3 | – | – | – | – | – | – | – | – |
| O=C1[N-][Au]([Cl])([Cl])[n+]2ccccc21 [Compound 5, [AuCl2(HN-C(O)-2-NC5H4)]] | – | exhibited some toxicity | – | – | – | 4 | decrease in helicity (destabilizing effect); also recorded: interacts more strongly with DNA most likely by intercalation | do not induce cell death in DU-145 at 24 h | poor solubility at the required concentrations | seven | induced cell death in Jurkat cells; also recorded: induce both necrotic and apoptotic cell death | 3.1 | higher quenching |
